Source: ChEMBL document CHEMBL4732066, “SP1-independent inhibition of FOXM1 by modified thiazolidinediones” (Eur J Med Chem, 2021)
The source made the active and inactive calls. No cut-off for these calls is given here.

How the values were obtained:
[1] = Downregulation of FOXM1 expression in human MDA-MB-231 cells at 40 uM after 48 hrs by Western blot analysis relative to control; format: functional
Procedure, shortened: (§1)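 MDA-MB-231 cells (RPMI, 10% FBS, 37 °C, 5% CO2) were treated in 6-well plates and lysed in RIPA buffer for 30 min after ice-cold PBS washes. Protein was quantified by Bradford and equal amounts run on 10% SDS-PAGE, then transferred to nitrocellulose and blocked in 10% milk/TBST for 45 min. Primary antibody was used at 1:1000 at 4 °C overnight, secondary for 45 min at RT, with chemiluminescent detection.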

Forkhead box protein M1 = target: T1, Forkhead box protein M1 (Homo sapiens, UniProt Q08050); assay: Binding affinity to recombinant FOXM1 DBD (unknown origin) expressed in Escherichia coli BL21 (DE3) assessed as disruption of FOXM1-DNA complex preincubated for 1.5 hrs followed by DNA addition measured after 20 mins by EMSA
T1 sequence (Q08050 whole entry): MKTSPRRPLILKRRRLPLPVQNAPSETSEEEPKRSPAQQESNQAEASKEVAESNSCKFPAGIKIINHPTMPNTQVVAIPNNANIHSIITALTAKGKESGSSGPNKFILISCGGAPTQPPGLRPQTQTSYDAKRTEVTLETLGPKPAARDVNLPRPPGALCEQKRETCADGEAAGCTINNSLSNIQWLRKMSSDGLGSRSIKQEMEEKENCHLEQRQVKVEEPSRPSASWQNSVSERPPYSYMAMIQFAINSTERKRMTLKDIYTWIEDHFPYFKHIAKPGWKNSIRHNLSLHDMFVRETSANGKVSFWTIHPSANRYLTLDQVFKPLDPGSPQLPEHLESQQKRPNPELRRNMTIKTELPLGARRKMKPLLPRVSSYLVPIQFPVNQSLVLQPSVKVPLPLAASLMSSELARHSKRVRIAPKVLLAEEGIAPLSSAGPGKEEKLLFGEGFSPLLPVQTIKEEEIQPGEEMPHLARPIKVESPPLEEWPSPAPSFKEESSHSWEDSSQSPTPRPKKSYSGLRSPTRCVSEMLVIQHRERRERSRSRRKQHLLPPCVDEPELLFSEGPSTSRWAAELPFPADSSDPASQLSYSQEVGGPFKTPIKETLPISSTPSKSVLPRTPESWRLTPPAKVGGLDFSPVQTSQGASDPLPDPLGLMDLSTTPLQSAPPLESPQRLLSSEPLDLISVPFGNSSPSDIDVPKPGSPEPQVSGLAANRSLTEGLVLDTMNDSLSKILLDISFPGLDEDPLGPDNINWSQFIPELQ

[2] = target: T2, Forkhead box protein M1 (Homo sapiens) (UniProt Q08050); assay: Inhibition of FOXM1 transcriptional activity in human MDA-MB-231 cells at 40 uM after 12 hrs by luciferase reporter gene assay; format: cell-based
T2 sequence (whole entry): T1 sequence (Q08050 whole entry)
Procedure, shortened: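 MDA-MB-231 cells were transiently transfected with equal amounts of 6x-FOXM1 firefly luciferase reporter and empty pGL4.10 backbone. After 24 h, cells were drug-treated for 12 h, PBS-washed and lysed in reporter lysis buffer. Firefly luciferase activity was read on equal total protein per lysate, in triplicate, with significance by one-way ANOVA.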

MDA-MB-231 [3] = assay: Downregulation of SP1 expression in human MDA-MB-231 cells at 80 uM after 24 hrs by Western blot analysis; format: functional, cell-based; procedure, shortened: as §1
MDA-MB-231 [4] = assay: Effect on SP1 expression in human MDA-MB-231 cells at 80 uM after 24 hrs by Western blot analysis; format: functional, cell-based; procedure, shortened: as §1

Compound | inhibition at 40 µM [1] [%] | other results
O=C1NC(=O)/C(=C/c2ccc(OCc3ccc([N+](=O)[O-])cc3)c([N+](=O)[O-])c2)S1 | 80 | 
O=C1NC(=O)/C(=C/c2ccc(OCc3ccc(C(F)(F)F)cc3)cc2)S1 | > 90 | 
Cc1c(C)c2c(c(C)c1O)CCC(C)(COc1ccc(CC3SC(=O)NC3=O)cc1)O2 (stereo unspecified) [TROGLITAZONE] | 80 | IC50 (Forkhead box protein M1): 122 µM; Ki (Forkhead box protein M1): 0.052 µM; inhibition [2]: Active; inhibition (MDA-MB-231 [3]): Active
O=C1NC(=O)/C(=C/c2ccc(OCc3ccc([N+](=O)[O-])cc3)cc2)S1 | 80 | 
COC(=O)c1ccc(COc2ccc(/C=C3\SC(=O)NC3=O)cc2[N+](=O)[O-])cc1 | 80 | 
COC(=O)c1ccc(COc2ccc(/C=C3\SC(=O)NC3=O)cc2OC)cc1 | 80 | 
COc1cc(/C=C2\SC(=O)NC2=O)ccc1OCc1ccc([N+](=O)[O-])cc1 | 80 | 
Nc1c(C(=O)Nc2ccc(F)cc2)sc2nc(-c3cccs3)cc(C(F)(F)F)c12 | 80 | 
COc1cc(/C=C2\SC(=O)NC2=O)ccc1OCc1ccc(C(F)(F)F)cc1 | > 90 | Activity (MDA-MB-231 [4]): inactive
COc1ccc(/C=C2\SC(=O)NC2=O)cc1OCc1ccc([N+](=O)[O-])cc1 | > 90 | 
COc1ccc(/C=C2\SC(=O)NC2=O)cc1OCc1ccc(C(F)(F)F)cc1 | 80 | 
